The source of these data is ChEMBL document CHEMBL5042551, “Dynamic Combinatorial Optimization of In Vitro and In Vivo Heparin Antidotes” (J Med Chem, 2022).

The source made the active and inactive calls. No cut-off for these calls is given here.

Assay [1] addresses Heparin. The assay can be described thus: Binding affinity to heparin (unknown origin) assessed as apparent dissociation constant by SPR assay. Details: species or system Homo sapiens. To be noted: read-out: Kd(app). An outline of the steps:
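Heparin-functionalized chip: biotin sensor chip loaded with streptavidin (50 μg/mL), then biotin-heparin (50 μg/mL). Ligands injected at 40 μL/min, 25 °C, in 25 mM Tris pH 7.5; surface regenerated with 10 mM HCl. Three independent runs at three ligand concentrations globally fitted to a 1:1 two-state (conformational change) model to give on/off rates and KDapp.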
For orientation: SPR reads the build-up and loss of mass on a sensor chip optically.

The test system of assay [2] is Heparin. As to the kind of experiment: Inhibition of heparin (unknown origin) assessed as reversal of heparin reduced FXa protease activity by measuring Z-D-LGR-N(Me)ANBA peptide substrate at 1 uM hydrolysis after 30 mins. As to conditions: Homo sapiens. An outline of the steps: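 Human antithrombin III (0.02 IU/mL) and factor Xa (0.085 μg/mL) combined with heparin (0.1 IU/mL) and ligand (1 μM), then chromogenic substrate added (485 μM) with 4-nitroaniline as internal standard, shaken at 25 °C. Aliquots acid-quenched and analysed by HPLC at 405 nm; percent hydrolysis taken from normalized cleaved-peptide area, with no-heparin as maximal activity and heparin-only as maximal inhibition.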

The test system of assay [3] is Heparin. The assay can be described thus: Reversal of heparin mediated anticoagulant activity in heparinized CD-1 mouse at 2.2 to 4.4 mg/kg, iv after 10 mins by tail transection assay. Format: organism-based. As to conditions: dose 2.2-4.4 mg/kg. An outline of the steps: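 Eight-week-old male CD-1 mice anaesthetised with xylazine/ketamine, then given iv heparin (100 IU/kg) followed by ligand at 2.2 or 4.4 mg/kg; saline, heparin-only and ligand-only (4.4 mg/kg, n = 3) controls. Tails cut 5 mm from tip 5 min after injection and bled 10 min into 1 mL saline at 37 °C; blood volume from absorbance at 414 nm against a standard curve. ANOVA.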

For assay [4], the system named is A549. As to the kind of experiment: Cytotoxicity against human A549 cells assessed as reduction in cell viability at 25 to 50 uM incubated for 1 hr by MTT assay. As to conditions: dose 25-50 µM. Type of assay: functional, cell-based. An outline of the steps: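 A549 cells grown in DMEM with 10% FCS, 2 mM glutamine and antibiotics at 37 °C, 5% CO2; seeded at 7000 cells/well, exposed to compound in medium 24 h later for 1 h, then MTT (0.5 mg/mL) for 2 h, formazan dissolved in DMSO, absorbance read at 570 nm. Viability as percent of untreated cells; three independent experiments.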

Assay [5] deals with Heparin. As to the kind of experiment: Reversal of heparin mediated anticoagulant activity in mouse blood after 15 mins. To be noted: dose 90-250 µM. An outline of the steps: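 Freshly drawn, untreated mouse blood split into 300 μL aliquots, given heparin (130 μM, per disaccharide repeat unit) plus ligand at various concentrations; after 15 min, clotting judged by inverting the tubes and photographing.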

Assay [6] has as its target Heparin. The assay can be described thus: Binding affinity to heparin (unknown origin) assessed as apparent dissociation constant by ITC assay. Details: species or system Homo sapiens. As to conditions: read-out: Kd(app). For orientation: Isothermal titration calorimetry measures the heat released or taken up as one component is titrated into another.
Assay [7] has as its target Heparin. As to the kind of experiment: Binding affinity to heparin (unknown origin) assessed as apparent dissociation constant by fluorescence emission titration method. Details: species or system Homo sapiens. To be noted: read-out: Kd(app). An outline of the steps: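 Binder at 10 μM in 1 mM Bis-Tris pH 7.5, excited at 280 nm; heparin stock (18 IU/mL) added in small portions with emission spectrum recorded after each addition. Full spectra globally fitted by nonlinear regression to a binding model of 1:1, 1:2 and 2:1 ligand–heparin disaccharide complexes to estimate equilibrium constants and apparent KD.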

On to `Oc1ccccc1CNCCCNCCCCNCCCNCc1c(O)ccc2ccccc12`, for which the Kd in assay [1] was found to be 2620 nM.
For `Oc1c(CNCCCNCCCCNCCCNCc2ccc3ccccc3c2O)ccc2ccccc12`, the inhibition result in assay [2] was “Active”.
On to `Oc1ccc2ccccc2c1CNCCCNCCCCNCCCNCc1c(O)ccc2ccccc12`, for which, in assay [3], the outcome was Active. Besides, the result in assay [4] was inactive. In assay [1], the Kd came out at 797 nM. Also, the inhibition result in assay [2] was “Active”. Besides, the Activity entry in assay [5] was “Dose-Dependent Effect”.
Turning to `Oc1ccccc1CNCCCNCCCCNCCCNCc1cccc2ccccc12`, the values for the Kd in assay [6] and in assay [1] were 1.3 µM and 1890 nM, respectively.
Turning to `Oc1ccccc1CNCCCNCCCCNCCCNCc1ccc2ccccc2c1O`, the Kd in assay [1] came out at 1860 nM. Besides, the inhibition entry in assay [2] is “Active”.
In the case of `N=C(N)NCCC[C@H](N)C(=O)NCCCN1CCN(CCCNC(=O)[C@@H](N)CCCNC(=N)N)CC1` [CIRAPARANTAG], the Kd in assay [1] worked out at 1530 nM. For the same compound, the inhibition entry in assay [2] was “Active”.
`COc1ccccc1CNCCCNCCCCNCCCNCc1ccccc1OC`: the Kd in assay [1] came out at 33700 nM.
In the case of `Oc1ccccc1CNCCCNCCCCNCCCNCc1ccc2c(c1)Cc1ccccc1-2`, the outcome in assay [3] was Active. Also, the outcome in assay [4] was inactive. Further, the Kd is 567 nM in assay [1] and 500 nM in assay [7]. For the same compound, the inhibition result in assay [2] is “Active”. In addition, in assay [5], the Activity result was “Dose-Dependent Effect”.
For the compound `Oc1ccccc1CNCCCNCCCCNCCCNCc1ccccc1O`, the Kd in assay [6] is 22.5 µM; in assay [1], 21500 nM.
